Activity calls are given as the source filed them. The calls are words filed in the database; no cut-off is given here.
Assays:
[1] = molecular target: Platelet-activating factor acetylhydrolase 2, cytoplasmic (Mus musculus) (UniProt Q8VDG7); details: Neuro2a, 3 nM
[2] = molecular target: Fatty acid synthase (Mus musculus) (UniProt P19096); details: Neuro2a, 3 nM
[3] = molecular target: T1, Lysosomal phospholipase A and acyltransferase (Mus musculus) (UniProt Q8VEB4); details: Neuro2a, 3 nM
T1 sequence (whole entry): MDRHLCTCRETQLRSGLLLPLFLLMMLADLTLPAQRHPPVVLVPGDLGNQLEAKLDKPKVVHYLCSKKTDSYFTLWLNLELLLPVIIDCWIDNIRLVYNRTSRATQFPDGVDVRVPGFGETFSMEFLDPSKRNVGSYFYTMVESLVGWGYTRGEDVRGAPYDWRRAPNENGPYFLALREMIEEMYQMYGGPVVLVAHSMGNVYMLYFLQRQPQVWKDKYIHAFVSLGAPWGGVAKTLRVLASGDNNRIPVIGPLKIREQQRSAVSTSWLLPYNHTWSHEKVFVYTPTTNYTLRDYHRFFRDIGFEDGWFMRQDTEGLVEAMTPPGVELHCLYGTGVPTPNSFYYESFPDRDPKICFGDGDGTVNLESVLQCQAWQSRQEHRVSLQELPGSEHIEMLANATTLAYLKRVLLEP

[4] = molecular target: T2, Monoacylglycerol lipase ABHD6 (Mus musculus) (UniProt Q8R2Y0); details: Neuro2a, 3 nM
T2 sequence (whole entry): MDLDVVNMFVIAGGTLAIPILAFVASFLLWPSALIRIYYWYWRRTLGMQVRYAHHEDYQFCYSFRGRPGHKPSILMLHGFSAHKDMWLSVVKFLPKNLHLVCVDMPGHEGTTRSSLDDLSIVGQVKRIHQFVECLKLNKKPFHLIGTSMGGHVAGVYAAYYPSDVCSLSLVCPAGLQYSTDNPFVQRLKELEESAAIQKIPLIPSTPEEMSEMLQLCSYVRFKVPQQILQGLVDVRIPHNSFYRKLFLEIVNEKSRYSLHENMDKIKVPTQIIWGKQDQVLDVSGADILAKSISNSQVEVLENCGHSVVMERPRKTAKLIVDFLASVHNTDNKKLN

[5] = molecular target: Acyl-protein thioesterase 2 (Mus musculus) (UniProt Q9WTL7); assay: Inhibition of FP-rhodamine-labelled recombinant mouse LYPLA2 at 10 uM preincubated for 30 mins followed by FP-rhodamine labelling measured after 30 mins by gel-based competitive ABPP assay
Chain of Acyl-protein thioesterase 2 (Mus musculus) (Q9WTL7 whole entry): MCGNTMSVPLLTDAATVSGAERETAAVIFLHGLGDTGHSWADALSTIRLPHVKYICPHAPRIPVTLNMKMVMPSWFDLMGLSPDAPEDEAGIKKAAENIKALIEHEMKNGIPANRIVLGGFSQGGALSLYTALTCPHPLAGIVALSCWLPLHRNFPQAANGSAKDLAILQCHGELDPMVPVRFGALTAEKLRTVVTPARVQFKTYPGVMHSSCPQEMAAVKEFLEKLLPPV

[6] = system: Mus musculus; assay: In vivo inhibition of carboxylesterase-1 in C57Bl/6 mouse liver at 0.1 to 1 mg/kg, ip after 4 hrs by FP-rhodamine-labelled gel-based competitive ABPP assay; format: functional, organism-based
Outline: (§1)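 C57Bl/6 mice dosed i.p. at 0.1, 0.5 or 1 mg kg⁻¹ in 18:1:1 saline/ethanol/PEG40 (ethoxylated castor oil), 10 μL g⁻¹. Killed after 4 hr under isoflurane by cervical dislocation. Brain and liver membrane fractions (100,000 × g) labelled with FP-rhodamine or HT-01 (1 μM, 30 min, 37 °C), then SDS-PAGE and in-gel fluorescence scanning. Liver ABHD6 read from HT-01 gels.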

[7] = molecular target: T3, Presenilin-associated rhomboid-like protein, mitochondrial (Mus musculus) (UniProt Q5XJY4); details: Neuro2a, 3 nM
T3 sequence (whole entry): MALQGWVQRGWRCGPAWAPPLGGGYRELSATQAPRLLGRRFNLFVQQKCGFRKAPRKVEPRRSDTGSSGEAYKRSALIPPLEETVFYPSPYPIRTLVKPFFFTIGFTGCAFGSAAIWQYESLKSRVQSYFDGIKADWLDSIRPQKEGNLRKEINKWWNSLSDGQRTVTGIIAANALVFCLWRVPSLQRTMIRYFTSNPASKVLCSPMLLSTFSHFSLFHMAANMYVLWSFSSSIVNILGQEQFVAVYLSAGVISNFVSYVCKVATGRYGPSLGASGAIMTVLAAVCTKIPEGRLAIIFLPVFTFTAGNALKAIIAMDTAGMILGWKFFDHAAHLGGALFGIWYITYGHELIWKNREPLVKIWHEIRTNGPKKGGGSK

[8] = system: Mus musculus; assay: In vivo inhibition of carboxylesterase-1 in C57Bl/6 mouse brain at 0.1 to 1 mg/kg, ip after 4 hrs by FP-rhodamine-labelled gel-based competitive ABPP assay; format: functional, organism-based
Outline: as §1

[9] = molecular target: T4, Lysosomal Pro-X carboxypeptidase (Mus musculus) (UniProt Q7TMR0); details: Neuro2a, 3 nM
T4 sequence (whole entry): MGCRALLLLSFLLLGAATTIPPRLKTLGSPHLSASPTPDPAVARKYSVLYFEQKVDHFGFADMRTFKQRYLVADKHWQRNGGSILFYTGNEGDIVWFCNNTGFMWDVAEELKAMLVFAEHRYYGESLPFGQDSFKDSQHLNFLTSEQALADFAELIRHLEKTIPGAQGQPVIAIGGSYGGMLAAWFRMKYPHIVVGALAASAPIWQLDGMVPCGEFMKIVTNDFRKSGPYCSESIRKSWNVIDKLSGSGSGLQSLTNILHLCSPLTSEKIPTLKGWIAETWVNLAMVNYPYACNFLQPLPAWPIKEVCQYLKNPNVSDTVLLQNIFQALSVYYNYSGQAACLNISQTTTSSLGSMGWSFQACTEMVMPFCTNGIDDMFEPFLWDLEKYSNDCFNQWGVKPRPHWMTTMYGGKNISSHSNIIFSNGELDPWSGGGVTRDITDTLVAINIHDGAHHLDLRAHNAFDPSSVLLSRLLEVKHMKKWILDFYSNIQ

[10] = molecular target: Acyl-protein thioesterase 1 (Mus musculus) (UniProt P97823); assay: Inhibition of FP-rhodamine-labelled recombinant mouse LYPLA1 at 10 uM preincubated for 30 mins followed by FP-rhodamine labelling measured after 30 mins by gel-based competitive ABPP assay
Chain of Acyl-protein thioesterase 1 (Mus musculus) (P97823 whole entry): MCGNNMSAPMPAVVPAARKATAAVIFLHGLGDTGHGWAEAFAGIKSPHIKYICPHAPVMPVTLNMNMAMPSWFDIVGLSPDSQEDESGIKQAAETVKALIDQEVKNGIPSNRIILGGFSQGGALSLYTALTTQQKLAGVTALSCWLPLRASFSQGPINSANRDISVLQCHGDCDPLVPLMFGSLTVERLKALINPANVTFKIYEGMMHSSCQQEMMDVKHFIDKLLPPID

[11] = molecular target: T2, Monoacylglycerol lipase ABHD6 (Mus musculus); details: Neuro2a, 3 nM; remark: listed apart in the source
[12] = system: Mus musculus; assay: In vivo inhibition of ABHD6 in C57Bl/6 mouse liver at 0.1 mg/kg, ip after 4 hrs by HT-10-labelled gel-based competitive ABPP assay; format: functional; details: C57Bl/6, Liver, route intraperitoneal
Outline: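 C57Bl/6 mice dosed i.p. (18:1:1 v/v/v saline/ethanol/PEG40, 10 μL g⁻¹) across 0.1–1 mg kg⁻¹; after 4 hr, anesthetized with isoflurane, euthanized, liver membrane fraction isolated (Dounce homogenization in PBS pH 7.5, 1,400 × g then 100,000 × g spin). Proteome labeled with HT-01 (1 μM, 30 min, 37 °C), SDS-PAGE, in-gel fluorescence; ABHD6 activity versus vehicle.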

[13] = system: Mus musculus; assay: In vivo inhibition of FAAH in C57Bl/6 mouse brain at =>10 mg/kg, po after 4 hrs by FP-rhodamine/HT-10-labelled gel-based competitive assay

Chain of Platelet-activating factor acetylhydrolase 2, cytoplasmic (Mus musculus) (Q8VDG7 whole entry): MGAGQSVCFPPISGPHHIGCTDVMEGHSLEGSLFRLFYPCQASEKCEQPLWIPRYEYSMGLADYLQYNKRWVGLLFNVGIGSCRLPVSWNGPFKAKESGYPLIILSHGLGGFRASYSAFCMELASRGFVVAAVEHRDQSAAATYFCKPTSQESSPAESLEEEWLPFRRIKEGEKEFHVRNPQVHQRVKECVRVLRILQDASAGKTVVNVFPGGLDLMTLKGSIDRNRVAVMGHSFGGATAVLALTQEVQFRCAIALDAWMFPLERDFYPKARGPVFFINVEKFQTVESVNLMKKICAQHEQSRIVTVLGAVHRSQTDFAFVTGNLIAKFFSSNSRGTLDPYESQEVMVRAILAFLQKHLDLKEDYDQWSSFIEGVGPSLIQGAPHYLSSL
Chain of Fatty acid synthase (Mus musculus) (P19096 whole entry): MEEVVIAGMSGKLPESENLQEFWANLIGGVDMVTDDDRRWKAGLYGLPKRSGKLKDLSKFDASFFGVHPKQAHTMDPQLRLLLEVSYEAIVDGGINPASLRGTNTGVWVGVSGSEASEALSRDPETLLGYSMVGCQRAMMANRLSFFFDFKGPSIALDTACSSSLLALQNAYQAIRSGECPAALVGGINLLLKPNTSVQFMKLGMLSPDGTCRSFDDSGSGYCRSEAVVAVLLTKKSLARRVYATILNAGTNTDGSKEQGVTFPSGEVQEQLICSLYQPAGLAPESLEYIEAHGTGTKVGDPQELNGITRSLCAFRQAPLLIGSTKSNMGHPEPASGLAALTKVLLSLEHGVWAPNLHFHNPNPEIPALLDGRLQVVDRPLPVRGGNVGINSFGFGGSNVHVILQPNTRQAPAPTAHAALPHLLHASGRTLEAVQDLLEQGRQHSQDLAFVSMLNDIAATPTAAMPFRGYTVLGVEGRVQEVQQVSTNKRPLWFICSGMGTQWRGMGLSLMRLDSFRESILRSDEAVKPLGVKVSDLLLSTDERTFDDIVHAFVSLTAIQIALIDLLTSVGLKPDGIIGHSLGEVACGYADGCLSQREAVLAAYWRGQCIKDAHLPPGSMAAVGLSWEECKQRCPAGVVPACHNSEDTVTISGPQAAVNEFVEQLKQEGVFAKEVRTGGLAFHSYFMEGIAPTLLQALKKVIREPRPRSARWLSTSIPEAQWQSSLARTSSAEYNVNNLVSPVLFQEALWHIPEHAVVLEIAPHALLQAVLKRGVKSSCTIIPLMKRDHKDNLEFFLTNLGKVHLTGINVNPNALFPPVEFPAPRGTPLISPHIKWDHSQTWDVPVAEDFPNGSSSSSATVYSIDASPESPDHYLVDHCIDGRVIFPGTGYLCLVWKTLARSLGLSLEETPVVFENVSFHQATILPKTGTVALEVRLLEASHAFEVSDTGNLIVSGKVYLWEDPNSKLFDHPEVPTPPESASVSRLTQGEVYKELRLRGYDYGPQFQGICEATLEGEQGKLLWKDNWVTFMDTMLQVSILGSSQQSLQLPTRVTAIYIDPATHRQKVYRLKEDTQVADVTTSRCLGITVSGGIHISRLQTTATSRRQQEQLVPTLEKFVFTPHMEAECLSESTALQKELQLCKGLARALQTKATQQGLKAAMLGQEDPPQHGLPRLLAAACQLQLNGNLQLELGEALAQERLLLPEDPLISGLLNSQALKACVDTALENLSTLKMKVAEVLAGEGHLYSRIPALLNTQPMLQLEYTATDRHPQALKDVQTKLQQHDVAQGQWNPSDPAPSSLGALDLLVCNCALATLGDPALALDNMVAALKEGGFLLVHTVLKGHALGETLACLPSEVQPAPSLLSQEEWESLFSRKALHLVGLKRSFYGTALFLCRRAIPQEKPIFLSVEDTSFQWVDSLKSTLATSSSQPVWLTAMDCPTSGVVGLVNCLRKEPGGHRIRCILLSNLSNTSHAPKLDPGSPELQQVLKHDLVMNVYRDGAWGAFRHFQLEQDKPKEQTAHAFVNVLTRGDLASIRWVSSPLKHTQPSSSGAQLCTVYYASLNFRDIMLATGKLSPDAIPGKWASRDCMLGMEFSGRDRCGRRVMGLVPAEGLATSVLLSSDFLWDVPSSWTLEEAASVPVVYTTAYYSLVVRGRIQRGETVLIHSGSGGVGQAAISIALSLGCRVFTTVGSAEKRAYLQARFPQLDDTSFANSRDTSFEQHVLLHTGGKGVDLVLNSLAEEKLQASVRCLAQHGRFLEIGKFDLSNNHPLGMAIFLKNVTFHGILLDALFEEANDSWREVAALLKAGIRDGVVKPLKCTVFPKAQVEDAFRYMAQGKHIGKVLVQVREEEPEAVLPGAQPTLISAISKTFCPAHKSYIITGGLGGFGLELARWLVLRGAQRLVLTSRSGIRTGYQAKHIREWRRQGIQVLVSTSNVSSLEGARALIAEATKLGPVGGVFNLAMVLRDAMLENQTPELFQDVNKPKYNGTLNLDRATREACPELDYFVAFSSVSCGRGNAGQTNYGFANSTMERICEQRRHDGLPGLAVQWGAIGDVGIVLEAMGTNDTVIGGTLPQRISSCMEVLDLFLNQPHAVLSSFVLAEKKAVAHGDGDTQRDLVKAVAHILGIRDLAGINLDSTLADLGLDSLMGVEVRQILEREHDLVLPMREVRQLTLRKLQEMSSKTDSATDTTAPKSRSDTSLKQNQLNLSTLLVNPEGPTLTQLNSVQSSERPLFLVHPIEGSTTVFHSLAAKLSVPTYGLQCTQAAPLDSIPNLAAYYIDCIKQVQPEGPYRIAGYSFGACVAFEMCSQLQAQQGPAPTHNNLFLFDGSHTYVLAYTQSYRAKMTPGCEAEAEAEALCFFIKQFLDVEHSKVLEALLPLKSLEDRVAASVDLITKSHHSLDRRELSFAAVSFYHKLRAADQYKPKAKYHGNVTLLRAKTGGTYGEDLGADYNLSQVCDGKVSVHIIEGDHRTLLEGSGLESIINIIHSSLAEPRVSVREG

SMILES	inhibition [1]	inhibition [2]	inhibition [3]	inhibition [4]	inhibition [5]	inhibition [6]	inhibition [7]	inhibition [8]	inhibition [9]	inhibition [10]	inhibition [11]	inhibition in vivo at 0.1 mg/kg [12]	inhibition [13]
O=C(N1CCCCC1c1ccccc1)n1cc(-c2ccc(-c3cccc(CO)c3)cc2)nn1 (racemic)	< 50%	< 50%	< 50%	> 90%	Active	Active	< 50%	Active	< 50%	Active	> 90%	80%	Active
O=C(c1cccc(-c2ccc(-c3cn(C(=O)N4CCCCC4c4ccccc4)nn3)cc2)c1)N1CCCCC1 (racemic)	< 50%	< 50%	< 50%	> 80%	Active	–	< 50%	–	< 50%	Active	> 80%	–	–
O=C(O)c1cccc(-c2ccc(-c3cn(C(=O)N4CCCCC4Cc4ccccc4)nn3)cc2)c1 (racemic)	< 50%	< 50%	< 50%	> 90%	–	inactive	< 50%	inactive	< 50%	–	> 90%	80%	Active
